{"data": "Assay results pooled from the literature", "target": "SRSF protein kinase 1 (SRPK1, Homo sapiens, UniProt Q96SB4)"}
{"Structure (SMILES)": "Cc1cnn2ncc(-c3ccnc(N(C)C)n3)c2c1", "test": "binding", "conditions": "1 µM", "remaining binding [%]": 100}
{"Structure (SMILES)": "O=C(c1ccc(Nc2ncc(Cl)c(-c3cc4ccccc4s3)n2)cc1)N1CCC(N2CCCC2)CC1", "test": "binding, competition with immobilised ligand", "conditions": "1 µM", "remaining binding [%]": 100}
{"Structure (SMILES)": "C=CC(=O)N1CCC(C(=O)NCC(=O)N2CCN(c3nc(-c4cnc(N)nc4C(F)F)nc(N4CCOCC4)n3)CC2)CC1", "test": "binding, competition with immobilised ligand", "conditions": "1 µM", "remaining binding [%]": 75}
{"Structure (SMILES)": "COc1cnc(Nc2cccc(S(N)(=O)=O)c2)nc1N1CCN(c2ccccc2)C(=O)C1", "test": "binding, competition with immobilised ligand", "conditions": "1 µM", "remaining binding [%]": 100}
{"Structure (SMILES)": "O=C(Nc1c[nH]nc1C(=O)NC1CCNCC1)c1cc(F)cc(F)c1", "test": "binding, competition with immobilised ligand", "conditions": "1 µM", "remaining binding [%]": 100}
{"Structure (SMILES)": "CNC(=O)[C@@H]1CC[C@@H](n2c(-c3ccc4cnccc4c3)nc3ccc(C(=O)NCc4cccc(C(N)=O)c4)cc32)C1", "test": "binding, competition with immobilised ligand", "conditions": "1 µM", "remaining binding [%]": 79}
{"Structure (SMILES)": "CN(c1nccc(-c2cnn3ncccc23)n1)C1CC1", "test": "binding", "conditions": "1 µM", "remaining binding [%]": 88}
{"Structure (SMILES)": "CN(C)C(=O)Cn1cc(-c2nc([C@@](C)(c3ccc(-c4cnc(N)nc4)cc3)C3CC3)no2)cn1", "test": "cell-free assay, competition with immobilised ligand", "conditions": "1 µM", "remaining binding [%]": 100}
{"Structure (SMILES)": "CN(C)c1ncc(F)c(-c2cnn3ncccc23)n1", "test": "binding", "conditions": "1 µM", "remaining binding [%]": 95}
{"Structure (SMILES)": "COc1ncc2cc3ccccc3nc2c1C#N", "test": "cell-free assay, competition with immobilised ligand", "conditions": "5 µM", "remaining binding [%]": 96}
{"Structure (SMILES)": "O=C(Nc1cccnn1)N1CC(C/C=C/c2cncc(Oc3ccc(C(F)(F)F)cn3)n2)C1", "test": "cell-free assay, competition with immobilised ligand", "conditions": "1 µM", "remaining binding [%]": 82}
{"Structure (SMILES)": "O=C(c1ccc(Nc2nccc(-c3cc4ccccc4s3)n2)cc1)N1CCC(N2CCCC2)CC1", "test": "binding, competition with immobilised ligand", "conditions": "1 µM", "remaining binding [%]": 86}
{"Structure (SMILES)": "CN(CCCC(F)(F)F)c1nccc(-c2cnn3ncccc23)n1", "test": "binding", "conditions": "1 µM", "remaining binding [%]": 100}
{"Structure (SMILES)": "Nc1cnc(N2CCc3cc(S(=O)(=O)Nc4c(F)cc(Cl)cc4F)cc(N4CCCC4=O)c32)nc1", "test": "cell-free assay, competition with immobilised ligand", "conditions": "1 µM", "remaining binding [%]": 81}
{"Structure (SMILES)": "N[C@H]1CCN(c2nccc(-c3cnn4ncccc34)n2)C1", "test": "binding", "conditions": "1 µM", "remaining binding [%]": 84}
{"Structure (SMILES)": "CNCc1ccccc1-c1csc([C@H](C)Nc2nc(C)nc3cc(OC)c(OC)cc23)c1", "test": "cell-free assay, competition with immobilised ligand", "conditions": "1 µM", "remaining binding [%]": 100}
{"Structure (SMILES)": "Cc1cnc(Nc2ccc(C(=O)N3CCC(N4CCCC4)CC3)cc2)nc1-c1cc2ccccc2s1", "test": "binding, competition with immobilised ligand", "conditions": "1 µM", "remaining binding [%]": 100}
{"Structure (SMILES)": "O=C(O)c1cc(-c2ccc(C3CCNCC3)cc2)c2ccc(-c3ccc(C(F)(F)F)cc3)cc2c1", "test": "cell-free assay, competition with immobilised ligand", "conditions": "1 µM", "remaining binding [%]": 86}
{"Structure (SMILES)": "CC1CCCN1c1nccc(-c2cnn3ncccc23)n1 (stereo not drawn)", "test": "binding", "conditions": "1 µM", "remaining binding [%]": 94}
{"Structure (SMILES)": "CN(C)C(=O)Cn1cc(-c2nc(C3(c4ccc(-c5cnc(N)nc5)cc4)CC3)no2)cn1", "test": "cell-free assay, competition with immobilised ligand", "conditions": "1 µM", "remaining binding [%]": 93}
{"Structure (SMILES)": "c1cncc(-c2cccc(Nc3nccc(NC4CCCCC4)n3)c2)c1", "test": "binding, competition with immobilised ligand", "conditions": "10 µM", "remaining binding [%]": 30}
